A selection: hits, their analogues and other compounds. The true share with any hit is near 3.5%.
HTRA1 inhibitor – blocks human HTRA1 serine peptidase; inhibition, % at 5.96 µM; hit rate 0.5% among 340,000; recombinant HTRA1, FP-rhodamine activity-based probe, fluorescence polarization; in the data active means inhibition above about 36%
TCR CD3 inh – blocks the human TCR-CD3 interaction; TAMRA-labeled TCR probe fluorescence, biochemical; inhibition, % at 9.4 µM; hit rate 0.37% among 360,000; AID 651800; in the data active means inhibition above about 19%;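 further: recombinant mutant TCR 2C K166C tagged with TAMRA read by polarization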
SIAE primary – inhibitors of human sialic acid acetylesterase SIAE; Q9HAT2; SIAE FP-Rh probe binding, fluorescence polarization; inhibition, % at 9.66 µM; hit rate 0.69% among 370,000; AID 1053197;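 active means inhibition above a cutoff: mean of compounds within the control limits plus 3 SD of those, cut at about 17% in these data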
rCAG binder – molecules binding r(CAG) RNA repeats; inhibition, % at 3 µM; hit rate 1.3% among 370,000; r(CAG) RNA repeat, TO-PRO-1 dye displacement fluorescence;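 active means inhibition above the plate cutoff, the mean of all test compounds on that plate plus 3 SD, cut at about 35% in these data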;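 further: higher means more dye released from RNA so lower well fluorescence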
ABHD4 inh – inhibitors of mouse ABHD4 | Q8VD66 | purified mABHD4, FP-Rh probe fluorescence polarization | inhibition, % at 8.92 µM | hit rate 0.54% among 370,000;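 active means inhibition exceeding the mean over every tested compound plus 3 SD, cut at about 30% in these data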
Target sequence (Q8VD66 whole entry, looked up): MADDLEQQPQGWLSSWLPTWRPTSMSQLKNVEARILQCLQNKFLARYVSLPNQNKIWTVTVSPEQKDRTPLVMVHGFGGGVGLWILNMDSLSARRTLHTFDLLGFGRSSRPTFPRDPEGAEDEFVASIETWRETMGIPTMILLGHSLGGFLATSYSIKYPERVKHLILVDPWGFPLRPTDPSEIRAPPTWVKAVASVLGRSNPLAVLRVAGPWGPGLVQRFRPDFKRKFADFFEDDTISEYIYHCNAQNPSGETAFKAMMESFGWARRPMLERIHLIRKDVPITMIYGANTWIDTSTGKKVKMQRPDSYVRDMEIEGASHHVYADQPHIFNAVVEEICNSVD
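Test system: mABHD4 protein | Buffer or medium: HEPES pH 7.0 buffer, 150 mM NaCl, 0.01% Pluronic F-127 | Probe or stimulus: FP-Rh fluorescent activity-based probe, added after compound pre-incubation | Timing: Pre-incubation 45 min, probe exposure 60 min, at 25 °C | Technique: Fluorescence polarization, excitation 525 nm, emission 598 nm, BODIPY TMR filters | Repeats: Single well per compound (singlicate)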
PRMT1 inh – inhibitors of human PRMT1; Q99873; recombinant PRMT1, activity-based probe fluorescence polarization; inhibition, % at 2.79 µM; hit rate 1.3% among 370,000; AID 652257;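 active means inhibition above about 21% made by adding two undisclosed values, limit read from the data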
Target sequence (Q99873 whole entry, looked up): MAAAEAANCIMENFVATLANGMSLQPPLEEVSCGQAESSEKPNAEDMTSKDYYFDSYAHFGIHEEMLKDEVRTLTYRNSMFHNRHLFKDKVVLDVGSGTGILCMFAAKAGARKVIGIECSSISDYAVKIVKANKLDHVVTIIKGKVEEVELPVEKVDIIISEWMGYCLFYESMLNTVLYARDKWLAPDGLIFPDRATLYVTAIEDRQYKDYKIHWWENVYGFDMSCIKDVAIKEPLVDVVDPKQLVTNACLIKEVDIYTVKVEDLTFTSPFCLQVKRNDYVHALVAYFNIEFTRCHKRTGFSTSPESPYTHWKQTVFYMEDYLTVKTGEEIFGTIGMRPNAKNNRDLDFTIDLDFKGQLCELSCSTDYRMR
SIAE confirm – confirmation of human SIAE inhibitors. SIAE FP-Rh activity-based probe, fluorescence polarization. shares compounds with SIAE primary. inhibition, % at 9.66 µM. hit rate 13% among 2,300;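 active means mean inhibition of the replicates above the hit cutoff set in the primary screen, cut at about 17% in these data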;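 further: inhibitors lower polarization as more probe stays unbound to SIAE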
Each line names hits and unclear results; the compound was inactive in the other large screens (follow-up assays come after a bar, where shown).

CC(CNC(=O)CN1C(=O)NC2(CCOc3ccccc32)C1=O)c1ccccc1 (stereo not drawn)	SIAE primary 82 | SIAE confirm inactive
O=C1/C(=C\c2ccco2)SC(=S)N1c1ccccc1	SIAE primary 24.8 | SIAE confirm inactive
Cc1nn(Cc2ccc(Cl)cc2Cl)c(C)c1NC(=O)c1nn(C)cc1Cl	none
COc1cccc(NC(=O)NC2CCCCN(Cc3ccc(C)cc3)C2=O)c1 (stereo not drawn)	none (no result: HTRA1 inhibitor, TCR CD3 inh)
CCn1cnc2c(oc3ccccc32)c1=O	SIAE primary 20 | SIAE confirm inactive
CCOC(=O)[C@]12CCCCC/C=C\1N(CCc1ccc(Cl)cc1)C(=O)[C@H]2CC(=O)N1CCOCC1	none (no result: HTRA1 inhibitor, TCR CD3 inh)
O=C(OC12CCCN(C1)/C(=C/c1ccncc1)C2)c1ccco1 (stereo not drawn)	none (no result: HTRA1 inhibitor, TCR CD3 inh)
CCCC1CCC2(CC1)CCC2OC(=S)Nc1ccccc1 (stereo not drawn)	none (no result: HTRA1 inhibitor, TCR CD3 inh, rCAG binder)
O=C(OCC#CCSc1nnc(-c2cccc3ccccc23)o1)c1sccc1Cl	none (no result: HTRA1 inhibitor, TCR CD3 inh, rCAG binder)
CC(c1ccccc1)n1cc(C(=O)N2CCCN(Cc3ccccc3)CC2)nn1 (stereo not drawn)	none (no result: HTRA1 inhibitor, TCR CD3 inh)
Nn1c(SCc2ccc([N+](=O)[O-])cc2)nnc1-c1cc(-c2ccccc2)n[nH]1	none (no result: HTRA1 inhibitor, TCR CD3 inh)
Nc1c(-c2ccccc2Cl)cnn1-c1cccc([N+](=O)[O-])c1	SIAE primary 74.6 | SIAE confirm inactive
Cc1nn(Cc2ccc(Cl)cc2Cl)c(C)c1NC(=O)C1C2CCC(O2)C1C(=O)O (stereo not drawn)	SIAE primary 20 | SIAE confirm inactive
CC(C)(C)c1ccc(C(=O)Nc2cc(Cl)c(Cl)cc2C(=O)O)cc1	none (no result: HTRA1 inhibitor, TCR CD3 inh, rCAG binder)
CC(=O)N1CCCN(C(=O)CCn2nnc3ccccc32)CC1	none (no result: HTRA1 inhibitor, TCR CD3 inh)
CCNC(=S)NN=C1c2ccccc2-c2ccccc21	SIAE primary 24 | SIAE confirm inactive
CC(Sc1ccc(Cl)cc1)C(=O)NCC(c1ccco1)N1CCCCC1 (stereo not drawn)	SIAE primary 63 | SIAE confirm inactive
CCNc1nc(NCC)nc(N/N=C/c2ccc(O)c(O)c2)n1	SIAE primary 18 | SIAE confirm inactive
Cc1ccc(OCC(=O)Nc2ccc(S(=O)(=O)N3CCN(C)CC3)cc2)cc1	SIAE primary 18 | SIAE confirm inactive
CCOC(=O)C1CCN(C(=O)Nc2ccc3c(c2)nc(C)n3C)CC1	none
COC(=O)C[C@H]1CC[C@@H]2[C@@H](COc3ccc(NC(=O)c4ccccc4)cc3C(=O)N2C)O1	none (no result: HTRA1 inhibitor, TCR CD3 inh)
c1ccc2[nH]c(CCCc3nc4ccccc4[nH]3)nc2c1	none
Cc1ccc(Cl)cc1NC(=O)Cn1c(C)csc1=O	SIAE primary 23 | SIAE confirm inactive
Cc1nn(Cc2ccc(Cl)cc2Cl)c(C)c1NC(=O)c1nc2n(n1)C(C(F)F)CC(C)N2 (stereo not drawn)	SIAE primary 31 | SIAE confirm inactive
C[C@H]1[C@@H](OC(=O)NCCc2ccccc2)CC[C@@]23CCCN2C(=O)CCC[C@@H]13	none (no result: HTRA1 inhibitor, TCR CD3 inh, rCAG binder)
CCOc1ccc(C(=O)/C=C/Nc2ccc(S(=O)(=O)N=C(N)N)cc2)cc1	none
CCC/C(=N/NC(=O)c1ccccc1Cl)c1ccccc1	SIAE primary 17.4 | SIAE confirm inactive
O=C(NC(Cc1c[nH]c2ccccc12)C(=O)Nc1ccc(F)c([N+](=O)[O-])c1)c1cccs1 (stereo not drawn)	SIAE primary 19 | SIAE confirm inactive
C=CCOc1ccccc1CNc1ccccc1C	SIAE primary 20 | SIAE confirm inactive
CCOC(=O)[C@@]12CCCC=C1N(CCc1ccc(Cl)cc1)C(=O)[C@H]2CC(=O)NCc1cccc(C(F)(F)F)c1	none (no result: HTRA1 inhibitor, TCR CD3 inh)
O=C(N/N=C/c1c(O)ccc2ccccc12)c1[nH]ncc1Br	SIAE primary 18.6 | SIAE confirm inactive
O=C(NCCN1CCC(Cc2ccccc2)CC1)C1CCCN(S(=O)(=O)c2ccccc2)C1 (stereo not drawn)	none (no result: HTRA1 inhibitor, TCR CD3 inh)
CCn1c2ccccc2c2cc(NC(=O)c3ccc(C)c([N+](=O)[O-])c3)ccc21	SIAE primary 21 | SIAE confirm inactive
C/C(C=NNC(=O)CSc1nc2ccccc2n1Cc1ccccc1Cl)=C\c1ccccc1	none (no result: HTRA1 inhibitor, TCR CD3 inh)
Cc1ccc(OCc2nnc(SCC(=O)Nc3ccc(S(N)(=O)=O)cc3)n2-c2ccc(Cl)cc2)cc1	none (no result: HTRA1 inhibitor, TCR CD3 inh)
Cc1cccc(NS(=O)(=O)c2nnc(NC(=O)c3cccc(C)c3)s2)c1	none
c1ccc(Oc2ccc(-c3ccnc4nc(N5CCN(c6ccccc6)CC5)nn34)cc2)cc1	SIAE primary 22.0 | SIAE confirm inactive
O=C(Nc1c(C(=O)Nc2ccccc2)cnn1-c1ccccc1)c1ccco1	none
COc1ccc2c(c1)CN1CN(Cc3ccccc3)S(=O)(=O)CC21 (stereo not drawn)	none (no result: HTRA1 inhibitor, TCR CD3 inh)
CCOc1cc(C(N)=O)cc(Cl)c1OCC	SIAE primary 17 | SIAE confirm inactive
CCS(=O)(=O)c1ncc(Cl)c(C(=O)Nc2ccc(C)cc2)n1	none
CC(=O)Nc1ccc(N/C=C/C(=O)c2ccc(Cl)cc2)cc1	SIAE primary 19 | SIAE confirm inactive
COc1ccc(Nc2ncnc3sc(-c4ccccc4)cc23)cc1	SIAE primary 33 | SIAE confirm inactive
Cc1ccc(C)c(C(=O)CN2Cc3ccccc3C2=O)c1	SIAE primary 23 | SIAE confirm inactive
CCOc1ccc(Oc2c(Cl)c(Br)nn(Cc3cccc4ccccc34)c2=O)cc1	none (no result: HTRA1 inhibitor, TCR CD3 inh)
Cc1cccc(OCCn2cc(/C=N/NC(=O)c3ccncc3)c3ccccc32)c1	SIAE primary 31 | SIAE confirm inactive
C#CCOCCOCCOCCNc1nc(N2CCN(C(=O)[C@H](CCCCN)n3cc([C@@H](N)C(C)CC)nn3)CC2)nc(N2CCN(C(=O)[C@H](CCCCN)n3cc([C@@H](N)C(C)CC)nn3)CC2)n1 (stereo partly drawn)	none (no result: HTRA1 inhibitor, TCR CD3 inh, rCAG binder)
CCN(CC(=O)Nc1ccc(NC(C)=O)cc1)C(=O)c1cccc2ccccc12	SIAE primary 18 | SIAE confirm inactive
O=C(CN1CCN(S(=O)(=O)c2ccc3c(c2)OCCO3)CC1)Nc1cccc(F)c1	SIAE primary 19 | SIAE confirm inactive
COc1ccc(/C=C(\NC(=O)c2ccc(OC)cc2)C(=O)Nc2cccc(C(=O)O)c2)cc1	none
NC(=O)CC(NC(=O)Cc1ccc(Cl)cc1)c1ccc(NC2CCCCC2)c([N+](=O)[O-])c1 (stereo not drawn)	SIAE primary 20 | SIAE confirm inactive
Cc1ccc(S(C)(=O)=O)cc1C(=O)Nc1ccc(S(=O)(=O)Nc2nccs2)cc1	SIAE primary 23.9 | SIAE confirm inactive
O=C(CCN1C(=O)c2ccccc2C1=O)Nc1cccc(O)c1	SIAE primary 20.3 | SIAE confirm inactive
C=CCNC(=O)C1CC1(c1cccc(C)c1)c1cccc(C)c1 (stereo not drawn)	none (no result: HTRA1 inhibitor)
O=C(COC(=O)C1CCN(S(=O)(=O)c2ccc3c(c2)OCCO3)CC1)Nc1cccc2ccccc12	SIAE primary 18 | SIAE confirm inactive
Cc1ccc(Cc2c(-c3ccc(Cl)cc3)nc3ccc(Br)cn23)cc1	none
O=[N+]([O-])c1cccc(OCCCN2CCC(C(O)(c3ccccc3)c3ccccc3)CC2)c1	none (no result: HTRA1 inhibitor, TCR CD3 inh)
